Assay results from different studies.
Protocols differ between the studies behind these lines.
Target: Muscarinic acetylcholine receptor M3 (CHRM3, Homo sapiens, UniProt P20309)
Tested at: 10 µM

| SMILES | effect on | method | inhibition [%] |
| --- | --- | --- | --- |
| Cc1ccccc1Oc1cc(-n2c(=O)cc(C(F)(F)F)[nH]c2=O)c2ccccc2c1Cl | ligand displacement | – | -16.2 |
| Clc1ccc2c(C3CCN(CCc4c[nH]c5ccccc45)CC3)c[nH]c2c1 | ligand displacement | radioligand | 61 |
| CCC(=NO)C(C)=Cc1ccc(F)c(C)c1 | ligand displacement | – | -5.75 |
| CN1CC[C@@]2(C)c3cc(OC(=O)Nc4ccccc4)ccc3N(C)[C@@H]12 | ligand displacement | radioligand | 3.1 |
| COCc1c(-c2cc3cc(C)cc(OC)c3s2)c2c(N)ncnn2c1CN1CCNC(=O)C1 | ligand displacement | radioligand | 0 |
| CC(C)N1CCC[C@H]1CNC(=O)c1cn(C2CCCC2)c(=O)c2c1c1ccccc1n2C | ligand displacement | radioligand | 12 |
| c1ccc(C(NCCNC(c2ccccc2)c2ccccc2)c2ccccc2)cc1 | cell-free assay | – | 11 |
| CCN(CC)CCCC[C@H](NC(=O)[C@H](CC(C)C)NC(=O)[C@H](C)NC(=O)[C@H](Cc1ccccc1)NC(=O)c1ccc(C(C)(C)C)cc1)C(=O)N[C@@H](CO)C(=O)OC | ligand displacement | radioligand | 7 |
| C[C@H](C(=O)N[C@H]1COc2ccccc2[C@@H]1S(C)(=O)=O)c1ccc(F)cc1 | cell-free assay | – | 12 |
| COc1ccc(C(=O)NCc2cc(C(C)C)no2)cc1OC1CCN(C)CC1 | ligand displacement | radioligand | 26 |
